Results taken from ChEMBL document CHEMBL2321842, “Rapid Determination of Ionization Constants (pK a) by UV Spectroscopy Using 96-Well Microtiter Plates” (ACS Med Chem Lett, 2013).

Test: Dissociation constant, pKa of the compound at pH 3 to 12 by UV spectroscopy
Type: physicochemical
In short: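 UV-spectrophotometric titration in microplate wells. 10 mM DMSO stock diluted into buffers to 0.2 mM final (0.1 mM if spectra saturated), 2% v/v DMSO. Buffers: acetate, phosphate, borax, glycine/NaOH, pH 3–12.6, ionic strength 0.1 M (KCl), 30 °C. Spectra read at 2 nm resolution. Total absorbance difference at two analytical wavelengths fitted against pH by nonlinear regression. Mean of ≥3 independent runs ± SD.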

SMILES: O=C(Nc1ccc(NC2=NCCN2)cc1)Nc1ccc(NC2=NCCN2)cc1
- pKa: 10.3

SMILES: Clc1cccc(Cl)c1N=C1NCCN1 [CLONIDINE]
- pKa: 8.14

SMILES: CCON1CCN/C1=N\c1ccc(NC(=O)Nc2ccc(/N=C3\NCCN3OCC)cc2)cc1
- pKa: 8.27

SMILES: O=[N+]([O-])c1ccc(O)cc1 [P-NITROPHENOL]
- pKa: 6.87

SMILES: O=C(Nc1ccc(/N=C2\NCCN2O)cc1)c1ccc(/N=C2/NCCN2O)cc1
- pKa: 7.43

SMILES: ON1CCN/C1=N/c1ccc(CCc2ccc(/N=C3\NCCN3O)cc2)cc1
- pKa: 7.97

SMILES: CCON1CCN/C1=N/c1ccc(CCc2ccc(/N=C3\NCCN3OCC)cc2)cc1
- pKa: 8.01

SMILES: CON1CCN/C1=N/c1ccc(C(=O)Nc2ccc(/N=C3\NCCN3OC)cc2)cc1
- pKa: 7.27

SMILES: CON1CCN/C1=N\c1ccc(NC(=O)Nc2ccc(/N=C3\NCCN3OC)cc2)cc1
- pKa: 7.95

SMILES: O=[N+]([O-])c1c[nH]cn1
- pKa: 9.2

SMILES: CON1CCN/C1=N/c1ccc(CCc2ccc(/N=C3\NCCN3OC)cc2)cc1
- pKa: 8.01

SMILES: N=C(N)Oc1ccc(Oc2ccc(OC(=N)N)cc2)cc1
- pKa: 10.7

SMILES: Cc1nc2ccccc2[nH]1
- pKa: 6.22

SMILES: c1cc(NC2=NCCN2)ccc1CCc1ccc(NC2=NCCN2)cc1
- pKa: 10.7

SMILES: CCON1CCN/C1=N/c1ccc(C(=O)Nc2ccc(/N=C3\NCCN3OCC)cc2)cc1
- pKa: 7.34
